Screens (PubChem)
Sampled rows, rich in hits. Any-hit rate of the full collection: about 2.5%.
TRPC4 act – opens the mouse TRPC4 cation channel. B-score at 10 µM. Q9QUQ5. AID 2237. HEK293 TRPC4beta/mu-opioid, Fluo4 calcium fluorescence; stronger effect = higher value. 310,000 compounds, 0.49% hits;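 active = B-score above 5 SD of library B-scores, and initial fluorescence ratio not above library mean plus 5 SD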;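 note: positive B-score marks a calcium rise read as TRPC4 activation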
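system = HEK293 cells stably co-expressing mouse TRPC4beta and mu-opioid receptor | schedule = Fluo4 dye loading 45 min at room temperature, 110 s recording | measure = B-scored integrated calcium fluorescence ratio | signal = Fluo4 calcium-sensitive dye fluorescence, kinetic, 1 Hz baseline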
TRPC6 activator – mouse TRPC6 channel activation; HEK293-TRPC6 membrane potential dye fluorescence; stronger effect = higher value; Q61143; B-score at 10 µM; 310,000 compounds, 0.13% hits; AID 2550;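 active = B-score of the integrated fluorescence ratio above library mean plus 3 SD, and starting fluorescence ratio within library mean plus 5 SD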;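 note: higher score means more depolarization so channel activation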
TRPC4 block – inhibitors of mouse TRPC4 channel; Q9QUQ5; B-score at 10 µM; AID 2247; 300,000 compounds, 0.39% hits; HEK293 TRPC4beta/mu-opioid, DAMGO-evoked Fluo4 calcium flux; stronger effect = lower value;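 active = B-score over 3 SD under the library average, no early fluorescence shift, positive overall ratio signal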
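Assay system: TRPC4beta/mu-opioid receptor HEK293 cell line; compound dosing: single concentration per test compound; detection: Fluo4 Ca2+ flux fluorescence; evaluation: per-well B score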
TRPC6 inh – inhibitors of mouse TRPC6 channel; Q61143; HEK293-TRPC6, membrane potential dye, ACh-evoked depolarization; stronger effect = lower value; B-score at 10 µM; 310,000 compounds, 1.1% hits; AID 2553;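 active = B-score under library mean minus 3 SD, initial fluorescence not abnormally high, positive integrated signal ratio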;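 note: B-score derived from integrated fluorescence ratio over the kinetic read; more negative B-score means stronger inhibition of depolarization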
TRPC4 PAM – TRPC4 (mouse) allosteric potentiation; HEK293 TRPC4beta/mu-opioid, DAMGO EC20, Fluo-4 Ca2+ flux; stronger effect = higher value; Q9QUQ5; B-score at 10 µM; 310,000 compounds, 0.42% hits; AID 2227;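 active = B-score of calcium response area above 5 SD of library B-scores, with initial fluorescence ratio within 5 SD of library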;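 note: B-score of integrated fluorescence ratio over time as area under calcium response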
Platelet DG rel – modulates dense granule release in human platelets | human platelet-rich plasma, SFLLRN dense granule ATP release, luminescence | inhibition, %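 (compounds screened at 7.5 µM in platelet-rich plasma)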 | 300,000 compounds, 0.22% hits;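 active = mean replicate score, as percent of positive control, at or above 50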
TRPC4 sel inh 2 – second check of whether TRPC6 inhibitors also affect mouse TRPC4 | AID 2776 | 920 compounds, 42% hits | shares compounds with TRPC6 inh | inhibition, % at 10 µM | HEK293 TRPC4/MOR, membrane potential dye fluorescence; channel activated by saturating DAMGO dose;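 active = compounds whose fluorescence signal differed from control wells by over 3 SD, either direction, in both duplicate plates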
TRPC4 spec – mouse TRPC4 off-target activity of TRPC6 inhibitors; shares compounds with TRPC6 inh; HEK293 TRPC4/mu-opioid, membrane potential fluorescence; activity change, negative = inhibition, % at 10 µM; 920 compounds, 61% hits; AID 2777;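 active = rise or fall in signal beyond 3 SD of buffer-only wells in both replicate plates, either sign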;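 note: integrated kinetic ratio of fluorescence range over baseline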
HEK293 MPD ctr 2-1 – parental HEK293 nonspecific activity of TRPC6 inhibitors, second screen | shares compounds with TRPC6 inh | parental HEK293 membrane potential dye fluorescence; maximal acetylcholine challenge after compound addition | signal change vs control, % at 10 µM | 920 compounds, 31% hits | AID 2779;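 active = membrane potential signal moving either way by over 3 SD of the maximum-effect control, in both duplicate plates, meaning non-specific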
HEK293 MPD ctr-1 – parental HEK293 nonspecific activity of TRPC6 inhibitors | shares compounds with TRPC6 inh | parental HEK293 membrane potential dye fluorescence | membrane potential signal change, % at 10 µM | 920 compounds, 60% hits | AID 2780;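 active = membrane potential signal shifting up or down by more than 3 SD of buffer-only wells, on both duplicate plates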
HEK293 MPD ctr-2 – counter-screen for TRPC6 modulators: effect in parental HEK293 cells; membrane potential dye fluorescence; shares compounds with TRPC6 inh; 2,400 compounds, 51% hits; AID 488924; membrane potential signal change, % at 10 µM;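 active = membrane potential signal moves up or down beyond 5 SD from buffer-only wells, on both duplicate plates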
HEK293 MPD ctr 2-2 – parental HEK293 nonspecific activity of TRPC6 modulators, second screen; membrane potential dye fluorescence; after compound, maximal acetylcholine stimulation; inhibition, % at 10 µM; shares compounds with TRPC6 inh; 2,400 compounds, 14% hits; AID 488926;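 active = membrane potential signal drops by more than 5 SD from the mean control signal, in both duplicate plates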;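 note: plate controls were acetylcholine ECmax control wells for no effect and buffer only wells for full effect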
TRPC4 ctr mod – tests whether TRPC6 modulators also affect mouse TRPC4; HEK293 TRPC4/mu-opioid, membrane potential fluorescence; AID 488927; shares compounds with TRPC6 inh; percent change from control (negative = decrease, positive = increase), % at 10 µM; 2,400 compounds, 69% hits;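 active = membrane potential signal moved up or down beyond 5 SD of buffer control wells, in both duplicate plates, actives on both sides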;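 note: plate controls were assay buffer wells for no effect and DAMGO maximal-effect wells for full effect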
TRPC4 ctr inh 2 – mouse TRPC4 off-target activity of TRPC6 modulators, second screen | inhibition, % at 10 µM | HEK293 TRPC4/mu-opioid, membrane potential dye fluorescence; stimulated with maximal-effect DAMGO | shares compounds with TRPC6 inh | 2,400 compounds, 55% hits | AID 488928;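 active = drop in membrane potential signal beyond 5 SD of the control wells in both duplicate plates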;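 note: TRPC4 counter screen for TRPC6 hits run under conditions tuned for TRPC6 not TRPC4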
TRPC6 block conf – mouse TRPC6 inhibitor confirmation; shares compounds with TRPC6 inh; HEK293-TRPC6, membrane potential dye, ACh-evoked depolarization; 3,300 compounds, 43% hits; inhibition, % at 10 µM;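 active = fluorescence ratio falls more than 5 SD below the full-stimulation control mean, in both duplicate runs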;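 note: integrated fluorescence ratio of peak minus minimum over baseline after agonist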
TRPC6 act confirm – mouse TRPC6 activator confirmation; 2,800 compounds, 11% hits; shares compounds with TRPC6 inh; activation, % at 10 µM; AID 488961; HEK293-TRPC6 membrane potential dye fluorescence, FDSS;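 active = ratio signal rise beyond 5 SD above unstimulated control wells' mean, seen in both duplicate runs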;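 note: plate controls were buffer EC0 wells for no effect and acetylcholine ECmax response for full effect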
The depositor's hits bear a star; i = inactive; nt = no result given.

SMILES	TRPC4 act	TRPC6 activator	TRPC4 block	TRPC6 inh	TRPC4 PAM	Platelet DG rel	HEK293 MPD ctr-2	HEK293 MPD ctr 2-2	TRPC4 ctr mod	TRPC4 ctr inh 2	TRPC6 block conf	TRPC6 act confirm	others
COc1cccc(/C=N/NC(=O)Cn2nc([N+](=O)[O-])cc2C)c1	i	i	i	i	i	-13	nt	nt	nt	nt	nt	nt
CC(NCc1ccc2c(c1)OCO2)c1ccccc1 (stereo unspecified)	i	i	i	i	i	-6	nt	nt	nt	nt	nt	nt
CN1CCN(NC(=O)c2cc(-c3cccc(Cl)c3)nc3ccccc23)CC1	i	i	i	i	i	-44	nt	nt	nt	nt	nt	nt
COc1cc(O)oc1C=Nc1ccc(Cl)cc1	i	i	i	i	i	-7	nt	nt	nt	nt	nt	nt
CNC(=S)N/N=C(\C)c1ccccc1	i	i	i	i	i	-7	nt	nt	nt	nt	nt	nt
CN1CCN(S(=O)(=O)c2ccc(NC(=O)c3cccc(S(=O)(=O)N4CCCC4)c3)cc2)CC1	i	i	i	-5.5*	i	1	i	i	i	i	i	i
CCOc1ccc2[nH]c3c(N4CCc5ccccc5C4)ncnc3c2c1	i	i	i	-6.5*	i	-5	i	i	i	52%*	i	i
O=C/C=C/c1c(-c2ccccc2)cc2oc3ccccc3cc1-2	i	i	i	-9.3*	i	1	nt	nt	nt	nt	i	i	TRPC4 sel inh 2=i;TRPC4 spec=i;HEK293 MPD ctr 2-1=i;HEK293 MPD ctr-1=i
CCCn1c(C)cc(=O)c2cc(NC(=O)c3cnccn3)ccc21	i	i	i	-12*	i	nt	-300%*	86%*	-60%*	60%*	66%*	i
Cc1ccc(NC(=O)COC(=O)C(NS(=O)(=O)c2ccc(Cl)cc2)C(C)O)cc1 (stereo unspecified)	i	i	i	i	i	-9	nt	nt	nt	nt	nt	nt
COCCCN1C(=O)c2ccc(C(=O)OCC(=O)N3CCN(c4ccccc4)CC3)cc2C1=O	i	i	i	i	i	16	nt	nt	nt	nt	nt	nt
Cc1cc(=O)n2[nH]c(N)c(N=Nc3ccccc3)c2n1	i	i	i	i	i	-1	nt	nt	nt	nt	nt	nt
